Calls of active or inactive are those of the source. No cut-off for these calls is given here.
How the values were obtained:
[1] = system: MIA PaCa-2; test: Antitumor activity against human MIA PaCa-2 cells harboring KRAS mutant xenografted in nu/nu mouse assessed as reduction in tumor growth at 2.5 to 5 mg/kg, ip administered once daily for 5 days with 2 days break by caliper analysis; format: functional, organism-based; conditions: dose 2.5-5 mg/kg, time 5.0 day
Procedure, shortened: (§1)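 Female nu/nu mice given 2 × 10⁶ early-passage MiaPaCa-2 cells subcutaneously in the right flank, randomized 10 per group. Dosing began when tumors reached 100 mm³: 1, 2.5 or 5 mg/kg i.p. daily for 5 days with 2 days off, vehicle DMSO. Caliper readings every 3–4 days, V = 0.52 × length × width². Animals sacrificed when any tumor reached 1500 mm³.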

[2] = system: Ishikawa; test: Antiproliferative activity against human Ishikawa cells expressing wild type KRAS assessed as reduction in cell growth incubated for 72 hrs by CyQuant proliferation assay; format: functional, cell-based
Procedure, shortened: (§2)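 Cells seeded in 96-well plates; after 24 h fresh growth medium with 0.1% DMSO vehicle or drug added (highest dose 30 µM for cancer lines), grown 72 h at 37 °C, 5% CO2. Live cell number measured by CyQUANT fluorescence. IC50 from three independent experiments. MEFs were isogenic lines carrying oncogenic BRAF or KRAS.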

[3] = system: MEF; test: Antiproliferative activity against mouse MEF cells expressing KRAS G12D mutant assessed as reduction in cell growth incubated for 72 hrs by CyQuant proliferation assay; format: functional, cell-based; procedure, shortened: as §2
[4] = Antiproliferative activity against human MPANC96 cells expressing KRAS mutant assessed as reduction in cell growth incubated for 72 hrs by CyQuant proliferation assay; format: functional, cell-based; conditions: MPANC96, 72 h; procedure, shortened: as §2
[5] = system: NCI-H1975; test: Antiproliferative activity against human NCI-H1975 cells expressing wild type KRAS assessed as reduction in cell growth incubated for 72 hrs by CyQuant proliferation assay; format: functional, cell-based; conditions: NCI-H1975, 72 h; procedure, shortened: as §2
[6] = system: NCI-H522; test: Antiproliferative activity against human NCI-H522 cells expressing wild type KRAS assessed as reduction in cell growth incubated for 72 hrs by CyQuant proliferation assay; format: functional, cell-based; conditions: NCI-H522, 72 h; procedure, shortened: as §2
[7] = system: MIA PaCa-2; test: Antitumor activity human MIA PaCa-2 cells harboring KRAS mutation xenografted in nu/nu mouse assessed as induction of apoptosis by measuring increase in cleaved caspase 3 level in tumor at 1 to 5 mg/kg, ip administered once daily for 5 days with 2 days break by immunohistochemistry; format: functional, organism-based; conditions: dose 1-5 mg/kg, time 5.0 day
Procedure, shortened: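 Paraffin tumor sections of 4–5 µm were deparaffinized and given heat antigen retrieval in 10 mM sodium citrate. Endogenous peroxidase was quenched and sections blocked in 2.5% normal goat serum. Primary antibody (pERK or cleaved caspase 3) applied overnight at 4 °C, biotinylated secondary 1:250 for 45 min at rt, then ABC reagent 30 min and DAB development. Rabbit IgG served as control.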

[8] = system: MDCK; test: Inhibition of ASM in dog MDCK cells co-expressing recombinant full length GFP-tagged LactC2 and mCherry-CAAX assessed as reduction in plasma membrane localization of LactC2 incubated for 48 hrs by confocal microscopic analysis; format: cell membranes; conditions: Canis lupus familiaris
Procedure, shortened: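 MDCK cells stably co-expressing mGFP-KRAS G12V or mGFP-LactC2 with mCherry-CAAX (HRAS 179–189 C181S/C184S) grown on coverslips in DMEM/10% FBS. Treated 48 h with 0.1% DMSO or graded drug, fixed in 4% paraformaldehyde, then quantitative confocal imaging. Mislocalization scored as the Manders fraction of mCherry-CAAX co-localizing with the GFP probe. IC50 and Emax from three independent experiments.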

[9] = system: BXPC-3; test: Antiproliferative activity against human BXPC-3 cells expressing wild type KRAS assessed as reduction in cell growth incubated for 72 hrs by CyQuant proliferation assay; format: functional, cell-based; conditions: BXPC-3, 72 h; procedure, shortened: as §2
[10] = system: MDCK; test: Cytotoxicity against dog MDCK cells at 30 uM; format: functional, cell-based; conditions: Canis lupus familiaris
[11] = system: ESS-1; test: Antiproliferative activity against human ESS-1 cells expressing wild type KRAS assessed as reduction in cell growth upto 30 uM incubated for 72 hrs by CyQuant proliferation assay; format: functional, cell-based; conditions: dose microM <=30, time 72.0 hrs; procedure, shortened: as §2
[12] = system: Caenorhabditis elegans; test: In vivo inhibition of KRAS signaling in Caenorhabditis elegans lin-1 L1 harboring let60 […] mutant assessed as reduction in multi-vulva phenotype measured after 4 to 5 days culturing in buffer containing Escherichia coli OP50 by DIC/Nomarski microscopic analysis; format: functional, organism-based; conditions: dose 0.1-30 µM, time 4-5 day
Procedure, shortened: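 let-60 (n1046) or lin-1 L1 larvae cultured in M9 buffer with E. coli OP50 plus DMSO vehicle or compound at 0.1, 0.3, 1, 3, 10 or 30 µM. After 4–5 days, adults were scored for multi-vulva by DIC/Nomarski microscopy.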

[13] = system: Caco-2; test: Antiproliferative activity against human Caco-2 cells expressing wild type KRAS assessed as reduction in cell growth incubated for 72 hrs by CyQuant proliferation assay; format: functional, cell-based; conditions: Caco-2, 72 h; procedure, shortened: as §2
[14] = system: NCI-H1299; test: Antiproliferative activity against human NCI-H1299 cells expressing wild type KRAS assessed as reduction in cell growth incubated for 72 hrs by CyQuant proliferation assay; format: functional, cell-based; conditions: NCI-H1299, 72 h; procedure, shortened: as §2
[15] = system: HEC-1-A; test: Antiproliferative activity against human HEC-1-A cells expressing mutant KRAS assessed as reduction in cell growth incubated for 72 hrs by CyQuant proliferation assay; format: functional, cell-based; procedure, shortened: as §2
[16] = system: BXPC-3; test: Antitumor activity against human BXPC-3 cells harboring wild type KRAS xenografted in nu/nu mouse assessed as reduction in tumor growth at 1 mg/kg, ip administered once daily for 5 days with 2 days break by caliper analysis; format: functional, organism-based; conditions: time 5.0 day
Procedure, shortened: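 BxPC3 xenografts in nu/nu mice dosed i.p. with compound or DMSO vehicle on a schedule of daily for 5 days and 2 days off. Tumor size measured by external caliper every 3–4 days.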

[17] = system: MIA PaCa-2; test: Antitumor activity against human MIA PaCa-2 cells harboring KRAS mutant xenografted in nu/nu mouse assessed as reduction in tumor growth at 1 to 5 mg/kg, ip administered once daily for 5 days with 2 days break by caliper analysis; format: functional, organism-based; conditions: dose 1-5 mg/kg, time 5.0 day; procedure, shortened: as §1
[18] = system: HEC-1B cell line; test: Antiproliferative activity against human HEC-1B cells expressing mutant KRAS assessed as reduction in cell growth incubated for 72 hrs by CyQuant proliferation assay; format: functional, cell-based; procedure, shortened: as §2
[19] = system: MIA PaCa-2; test: Antiproliferative activity against human MIA PaCa-2 cells expressing KRAS mutant assessed as reduction in cell growth incubated for 72 hrs by CyQuant proliferation assay; format: functional, cell-based; conditions: MIA PaCa-2, 72 h; procedure, shortened: as §2

SMILES | Activity [1] | IC50 [2] [µM] | IC50 [3] [µM] | IC50 [4] [µM] | IC50 [5] [µM] | IC50 [6] [µM] | Activity [7] | inhibition [8] | IC50 [9] [µM] | Activity [10] | Activity [11] | inhibition [12] | IC50 [13] [µM] | IC50 [14] [µM] | IC50 [15] [µM] | Activity [16] | Activity [17] | IC50 [18] [µM] | IC50 [19] [µM]
COc1ccc([C@@H](C)N(CC=C(c2ccccc2)c2ccccc2)CCCN2CCN(C)CC2)cc1 | Active | 11 | 2.4 | 4.2 | > 30 | 23.5 | Active | Active | 5.3 | Active | inactive | Dose-Dependent Effect | – | – | – | – | – | – | –
COc1ccc([C@@H](C)N(CC=C(c2ccccc2)c2ccccc2)CCN2CCCC2)cc1 | – | 17.3 | 3.9 | 3.8 | > 30 | 27.3 | Active | Active | 5.5 | Active | inactive | Dose-Dependent Effect | 4.2 | 8 | 2.3 | inactive | Active | 3 | 3.1

Source: ChEMBL document CHEMBL4814013, “Scaffold repurposing of fendiline: Identification of potent KRAS plasma membrane localization inhibitors” (Eur J Med Chem, 2021)
